Published values pooled from the literature.
Lines come from different studies, so protocols differ.
Target: STE20/SPS1-related proline-alanine-rich protein kinase (STK39, Homo sapiens, UniProt Q9UEW8)

Cn1cnc(Br)c1C1=CN(c2ncnc3[nH]cnc23)CCS1 — inhibition (enzyme activity; inhibitor; radiometric; 2 µM): 86.6%
Cc1ccc(NC(=O)c2ccc(CN3CCN(C)CC3)cc2)cc1Nc1nc(-c2cccnc2)cs1 — remaining signal (cell-free assay; 0.5 µM): 94%
Cn1cncc1C1=CN(c2ncnc3[nH]cnc23)CCS1 — inhibition (enzyme activity; inhibitor; radiometric; 2 µM): 87.3%
CS(=O)(=O)N1CCCC(NC(=O)[C@H](CCC2CCCCC2)NC(=O)c2ccc(CNc3ncnc4c3nnn4-c3ccccc3)cc2)C1 (stereo partly drawn) — remaining binding (cell-free assay; competition with immobilised ligand; 0.1 µM): 100%
CC(C)(O)[C@H]1CC[C@H](Nc2ccc3ncc(-c4cccc(C(F)(F)F)c4)n3n2)CC1 — remaining activity (enzyme activity; inhibitor; 1 µM): 112%
Cc1sc(C(=O)NC2COC2)cc1-n1cc(NC(=O)Nc2c(F)cccc2Cl)cn1 — remaining activity (enzyme activity; inhibitor; 10 µM): 64.5%
CCC(=O)N[C@@H]1CC[C@H](C(=O)N(C)c2ccc(-c3nc4ccccc4o3)cc2)C1 — remaining binding (cell-free assay; competition with immobilised ligand; 1 µM): 73%
CC(C)(C)c1nc(-c2cccc(NS(=O)(=O)c3c(F)cccc3F)c2F)c(-c2ccnc(N)n2)s1 — remaining activity (enzyme activity; inhibitor; radiometric; 1 µM): 81%
O=C1NC(=O)c2cc(Nc3ccc(F)cc3)c(Nc3ccc(F)cc3)cc21 — remaining signal (cell-free assay; 0.5 µM): 89.2%
O=C(Nc1ccc(Oc2ccc(F)cc2)cc1)N1CCc2ncccc2[C@H]1c1ccc(F)cc1 — remaining binding (cell-free assay; competition with immobilised ligand; 1 µM): 82%
COc1cc2c(N3CCN(C(=O)Nc4ccc(OC(C)C)cc4)CC3)ncnc2cc1OCCCN1CCCCC1 — remaining signal (cell-free assay; 0.5 µM): 93.2%
O=C(Nc1cnn(-c2csc(C(=O)NC3COC3)c2)c1)Nc1c(F)cccc1Cl — remaining activity (enzyme activity; inhibitor; 5 µM): 82.3%
